MT stabilizer – stabilizes microtubules in HeLa cells; HeLa tubulin immunostaining HCS, 24 h; share of cells brighter than vehicle mean+2SD; % tubulin-high responders, % at 10 µM; 200,000 tested, 0.83% active;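 active means plate Z-score above 3 for both tubulin-high and condensed-nucleus cell shares, with cell loss under 80%, at 10 µM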;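 further: anti alpha tubulin signal scored within the nucleus-defined area of each cell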
ABCG2 inh – inhibitors of human ABCG2 transporter, ABCB1 counter-screen. Q9UNQ0. IgMXP3 cells, JC-1 efflux, flow cytometry. inhibition, % at 6.6 µM. 190,000 tested, 0.1% active. AID 1325;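 active means inhibition above 80%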;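 further: 0% = DMSO and 100% = nicardipine control wells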
Target sequence (Q9UNQ0 whole entry, looked up): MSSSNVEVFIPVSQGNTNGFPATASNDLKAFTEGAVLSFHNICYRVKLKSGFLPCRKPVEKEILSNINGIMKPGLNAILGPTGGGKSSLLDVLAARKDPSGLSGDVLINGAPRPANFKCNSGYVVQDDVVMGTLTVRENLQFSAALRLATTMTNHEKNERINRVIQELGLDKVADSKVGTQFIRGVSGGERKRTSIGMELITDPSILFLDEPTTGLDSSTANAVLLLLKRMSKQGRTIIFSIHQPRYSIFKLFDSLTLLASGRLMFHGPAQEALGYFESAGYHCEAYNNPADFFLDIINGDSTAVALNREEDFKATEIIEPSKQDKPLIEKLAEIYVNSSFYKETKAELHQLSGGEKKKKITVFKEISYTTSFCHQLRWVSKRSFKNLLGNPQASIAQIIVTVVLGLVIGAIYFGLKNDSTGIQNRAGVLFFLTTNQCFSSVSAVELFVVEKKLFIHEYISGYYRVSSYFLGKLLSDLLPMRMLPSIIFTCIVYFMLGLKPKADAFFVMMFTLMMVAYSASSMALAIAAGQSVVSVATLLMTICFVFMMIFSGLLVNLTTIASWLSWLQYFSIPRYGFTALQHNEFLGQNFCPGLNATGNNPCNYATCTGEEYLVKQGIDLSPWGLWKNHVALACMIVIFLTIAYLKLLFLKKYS
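Measure – % inhibition of efflux relative to nicardipine and DMSO · Test system – ABCG2 IgMXP3 and barcoded ABCB1 CCRF-Adr cell mix · Control set – nicardipine as high control, DMSO as low control · Compound – one concentration, 6.6 µM final · Signal – flow cytometry of retained JC-1 fluorescence · Timing – 10 min exposure at 25 °C with rotation, no wash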
bCat nuc transl – beta-catenin nuclear translocation modulation | HeLa beta-catenin nuclear translocation, immunofluorescence imaging | nuclear translocation activity, % at 5 µM | 190,000 tested, 0.3% active | AID 1665;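 active means nuclear translocation activity above 50% at 5 µM, with a well cell count of 50 or more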;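 further: per-cell ratio of nuclear to cytoplasmic median beta-catenin stain intensity; plate controls were DMSO negative control for no effect and GSK-3 inhibitor IX positive control for full effect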
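Signal – beta-catenin immunofluorescence imaging with DAPI · Test system – human HeLa cell line · Dosing – 5 µM primary single dose, 0.1% DMSO, 0.02–20 µM confirmation series · Measure – % activation, nuclear-to-cytoplasmic median beta-catenin signal ratio per cell · Incubation – 24 h compound exposure at 37°C, 5% CO2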
ABCB1 block – human ABCB1 inhibition, ABCG2 as counter-screen | CCRF-Adr cells, JC-1 efflux, flow cytometry | P08183 | inhibition, % at 6.6 µM | 190,000 tested, 0.067% active | AID 1326; in the data active means inhibition above about 40%;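 further: 0% = vehicle and 100% = reference inhibitor; higher value means more JC-1 retained so stronger ABCB1 efflux block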
PKD1 kinase inh – blocks activity of human protein kinase D1 | 200,000 tested, 0.056% active | PKD1 kinase fluorescence polarization assay | Q15139 | inhibition, % (test concentration not listed); in the data active means inhibition above about 50%
Numbers without * were called inactive; · = not tested or not shown; + = active, no number. An excerpt weighted towards active compounds, which were near 1% of everything screened.

SMILES	MT stabilizer	ABCG2 inh	bCat nuc transl	ABCB1 block	PKD1 kinase inh
COc1ccc(S(=O)(=O)N2CCC(N3CCN(c4ccccc4OC)CC3)CC2)cc1	·	·	0.5	·	·
COc1ccc(OC)c(C(=O)c2oc3ccccc3c2NC(C)=O)c1	17.2*	3.7	-1.8	1.0	17.2
CCN/C=C(\C#N)S(=O)(=O)c1ccc(Br)cc1	·	·	2.1	·	·
O=C(/C=C/c1ccccc1)NC(=S)Nc1ccc(N2CCOCC2)c(Cl)c1	1.0	1.2	-1.7	-0.1	6.0
COc1cccc2sc(Nc3nc(-c4cc5ccccc5oc4=O)cs3)nc12	18.4*	-7.9	121.7*	-0.8	18.9
COC(C[C@@H](O)C[C@@H](O)COCc1ccccc1)OC	·	·	0.9	·	·
COc1cc(/C=C/C(=O)O)cc(S(=O)(=O)Nc2ccccc2Cl)c1OC	2.2	0.2	-2.5	0.0	-0.6
CC(C)Oc1ccc(CCNC(=O)CC2C(=O)NCCN2C)cc1 (configuration not stated)	·	·	0.1	·	·
Cc1csc(SC(C)c2nc3scc(-c4ccccc4)c3c(=O)[nH]2)n1 (configuration not stated)	·	·	-0.2	·	·
Cc1ccc(N/N=C(\Cc2nc3ccccc3[nH]2)c2ccccc2)cc1	5.2	7.4	106.7*	0.5	5.5
O=C(NCCc1c[nH]c2ccccc12)C(=O)Nc1ccccc1	4.2	5.6	0.1	-0.4	-8.0
O=C(Nc1cccc(Cl)c1)c1cccc(Oc2ccc([N+](=O)[O-])cc2Cl)c1	7.9	0.1	7.6	0.0	-2.7
Cc1ccccc1NC(=O)CSC1=C(C#N)C(c2ccsc2)CC(=O)N1 (configuration not stated)	25.9*	4.7	-3.3	0.4	2.7
COc1ccc(C2C(C#N)=C(N)Oc3c2ccc2cccnc32)cc1OC (configuration not stated)	16.2*	14.9	60.9*	0.9	-0.7
Oc1ccc(-c2nc(-c3ccc(O)c(O)c3)cs2)cc1	14.6*	-1.1	66.4*	-0.5	3.5
O=C(OCCN1C(=O)c2cccc3c(N4CCOCC4)ccc(c23)C1=O)c1ccc(Cl)cc1Cl	15.9*	28.2	79.5*	8.9	-6.4
CCCCCc1ccc(OCCCC[n+]2ccc(C)cc2)c(CCCCC)c1	·	10.3	-0.1	3.1	10.5
COc1ccccc1NC(=S)N(Cc1ccco1)Cc1cc2cc(C)ccc2[nH]c1=O	32.9*	8.0	0.5	0.7	-12.8
CC(=O)NC(CC(=O)N(C)Cc1cccc(Cl)c1Cl)c1ccccc1 (configuration not stated)	2.8	-0.5	1.5	-0.1	0.3
Cc1cccc(C)c1NC1=NCCCCC1	4.6	-0.1	-4.4	0.0	-4.0
Cc1cccc(NC(=O)C2CC(=O)N(c3ccccc3)C2)c1C (configuration not stated)	3.7	0.4	-1.4	0.2	-9.9
CSc1nc(N(C)NC(=O)c2ccc(Cl)cc2)c2ccccc2n1	18.9*	1.4	18.9	0.6	6.5
COc1cccc(C(=O)Oc2cc3c4c(c2)C(C)=CC(C)(C)N4C(=O)C3=O)c1	1.0	14.1	·	2.8	-2.2
COc1cccc(C(=O)/C=C/c2ccc(OCC#N)c(OC)c2)c1	2.7	9.3	0.9	0.9	-12.3
Cn1c2c(c(=O)[nH]c1=O)C(c1cccc(O)c1)C1=C(N2)c2ccccc2C1=O (configuration not stated)	19.9*	2.1	3.2	0.4	0.6
SMILES	MT stabilizer	ABCG2 inh	bCat nuc transl	ABCB1 block	PKD1 kinase inh
COc1ccc(S(=O)(=O)Nc2cc([N+](=O)[O-])ccc2OC)cc1	27.7*	10.7	6.9	3.8	-5.4
Cc1noc(C)c1CSc1nc2ccccc2c(=O)n1-c1ccc(F)cc1F	14.8	4.7	9.2	1.6	-2.8
CCCC1Cc2nc(Cl)c(C#N)cc2CO1 (configuration not stated)	·	·	-0.1	·	·
CCC1(C)OCC(Cn2c3ccccc3c3ccccc32)O1 (configuration not stated)	5.1	0.1	63.0*	0.3	-7.8
Cc1cc(=O)[nH]c(N/N=C/C(C)c2ccccc2)n1 (configuration not stated)	·	·	-0.2	·	·
Oc1ccc(-c2csc(-c3cccnc3)n2)c(O)c1	12.0*	0.2	25.4	-0.1	2.7
Cc1cccc2cc3c(nc12)SC(=NCC1CCCO1)N(Cc1ccco1)C3 (configuration not stated)	32.5*	6.3	2.9	1.2	-1.7
CC(=O)N1[C@H](Cc2ccccc2)C=C[C@]1(C)C(=O)NCc1ccccn1	1.2	0.1	-1.2	1.3	2.5
COc1ccc(OC)c(/C=N/c2c(-c3ccc(O)c(OC)c3)nc3ccccn23)c1	2.2	14.1	-0.9	1.2	-6.3
COC(=O)c1cccc(NC(=O)C(C)(C)C)c1	·	·	0.4	·	·
O=C(c1ccccc1)N1CCC(c2nc(-c3ccc(S(=O)(=O)N4CCOCC4)cc3)no2)CC1	2.0	2.5	-1.1	0.8	-1.0
COC(=O)c1ccc(C)c(NS(=O)(=O)c2ccc(OC)cc2)c1	23.7*	0.5	·	0.2	0.3
COc1ccc(CN2CCNC(=O)C2CC(=O)NCCC2=CCCCC2)cc1OC (configuration not stated)	1.2	0.2	-0.7	0.1	-1.6
Fc1ccc(Br)cc1C1C=C(c2ccc(Br)cc2)Nc2ncnn21 (configuration not stated)	48.9*	0.2	-11.2	0.3	5.8
CC(=O)Nc1ccc(S(=O)(=O)N[C@@H](C)C(=O)OCc2cc([N+](=O)[O-])cc3c2OCOC3)cc1	·	·	0.4	·	·
CN1CCc2c(sc3c2C(=O)NC(c2cccc(OC(=O)c4cccs4)c2)N3)C1 (configuration not stated)	5.5	0.0	-1.4	0.3	8.9
COC(=O)c1sc2nc(CN3CCN(c4cccc(C(F)(F)F)c4)CC3)[nH]c(=O)c2c1C	5.2	9.6	0.2	1.2	-3.2
O=C(COc1ccc(Cl)cc1Br)NC(=O)NCc1ccccc1	4.5	1.9	2.4	0.2	1.5
CCN(c1ccc(NC(=O)c2ccc(Cl)nc2)cc1)C(C)C	23.2*	13.5	27.0	1.6	4.4
COCCCNc1c2c3c(cccc3[nH]c1=O)C(=O)c1ccccc1-2	14.7*	12.5	·	15.5	109.6*
CCOC(=O)Nc1c(C(=O)OC)[nH]c2cc(OC)ccc12	36.2*	·	4.5	·	-4.9
Cc1cccc(C(=O)N/N=C/c2cc(Br)c(Br)o2)c1	10.6*	-5.5	·	-0.6	-0.7
O=C1NCCc2c1[nH]c1ccc([N+](=O)[O-])cc21	2.8	19.7	2.4	0.2	6.9
O=[N+]([O-])c1cc(C2Nc3cccc4cccc(c34)N2)ccc1Cl	3.1	-1.0	·	-0.2	2.1
O=c1cc(Nc2ccc3c(c2)OCCO3)[nH]c(=O)n1C1CCCCC1	48.7*	17.5	0.3	1.3	-5.3
Cc1cccc(N2CCN(C(=O)N3CCOCC3)CC2)c1C	35.8*	3.0	29.8	-0.2	-7.0

Bioassay records deposited in PubChem by several laboratories.
